Test results as given in PubChem BioAssay AID720574 (Broad Institute, 2013).
The whole screen tested about 96,000 compounds, of which about 140 (0.15%) were called active. This is one part of a sample in which actives are shown more often than they occur.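 The calls were made as follows: active = mean replicate inhibition above about 25%, with at least 55% of replicates also reaching it (limit read from the data, passing the limit was not always enough); inconclusive = only one of those two conditions met; inactive = neither condition met.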

The compounds below were run against Lysine-specific demethylase 4C (Homo sapiens) (UniProt Q9H3R0) (assay: KDM4C H3K9me3 demethylation inhibition – biochemical, single concentration HTS, primary screen (AID 720574)). Details: GST-KDM4C 2-372, H3K9me3 peptide, LANCE TR-FRET; at 12.5 µM; stronger effect = higher value.
Summary of the method: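 reagent = H3K9me3 peptide substrate, Fe(II), 2-oxoglutarate | system = GST-tagged GASC-1 (JMJD2C) catalytic fragment, aa 2-372 | amount = enzyme final amount 10 nM | read-out = Fall in 671/618 emission ratio as inhibition | medium = HEPES buffer, pH 7.5, plus ascorbate | schedule = 30 min reaction, 60 min detection, RT | measured by = LANCE TR-FRET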

Lysine-specific demethylase 4C (Homo sapiens), sequence (Q9H3R0 2-372 limits assumed): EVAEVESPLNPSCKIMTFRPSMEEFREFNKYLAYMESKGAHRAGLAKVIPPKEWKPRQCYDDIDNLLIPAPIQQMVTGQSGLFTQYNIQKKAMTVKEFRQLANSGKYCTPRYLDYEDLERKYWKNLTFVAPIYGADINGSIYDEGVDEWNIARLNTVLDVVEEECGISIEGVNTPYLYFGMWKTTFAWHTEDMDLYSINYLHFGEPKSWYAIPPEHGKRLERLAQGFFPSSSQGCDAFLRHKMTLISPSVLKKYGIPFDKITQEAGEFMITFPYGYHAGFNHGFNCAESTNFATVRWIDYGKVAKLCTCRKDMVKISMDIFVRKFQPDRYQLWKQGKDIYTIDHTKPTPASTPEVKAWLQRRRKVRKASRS

inhibition, inactive:
COCc1cn(CC[C@@H]2CC[C@@H](NC(=O)Cc3cccnc3)[C@@H](CO)O2)nn1 1.27%
Cc1cccc(S(=O)(=O)N2C[C@@H](O)COC[C@H]3O[C@H](CC(=O)N4CCN(C)CC4)CC[C@@H]32)c1 -1%
CCCC(=O)Nc1ccc2c(c1)C(=O)N(C)C[C@H](OC)[C@H](C)CN(C(=O)c1ccccn1)[C@H](C)CO2 0.027%
C/C=C/c1ccc([C@H]2[C@@H](CO)N(C(=O)C3CC3)[C@@H]2CNC(=O)NC(C)C)cc1 0.927%
COc1ccc2c3c(n(C)c2c1)[C@@H](CO)N(C(C)=O)CC31CCN(C(=O)C2CC2)CC1 -0.393%
CC(C)NC(=O)N1[C@H](CNC(=O)CN(C)C)[C@@H](c2ccccc2)[C@@H]1CO -0.351%
O=C(c1cnccn1)N1CC(=O)N2[C@H](C1)[C@@H](c1ccc(C#CC3CCCC3)cc1)[C@@H]2CO 7.28%
CN1[C@@H]2CN(C(=O)C3CCCCC3)c3ccccc3[C@@H]2[C@@H]1CO 4.33%
CCC(=O)N1[C@H](C(=O)OC)[C@@H](CO)[C@@H]2Cn3c(ccc(-c4cccc(F)c4)c3=O)[C@@H]21 1.8%
C[C@@H]1CN([C@@H](C)CO)C(=O)Cc2cc(NC(=O)Nc3ccc4c(c3)OCO4)ccc2O[C@H]1CN(C)S(=O)(=O)c1ccccc1 -0.169%
CCCN1C[C@@H](C)[C@@H](OC)CN(C)C(=O)c2cc(NC(=O)c3ccccc3)ccc2OC[C@H]1C -1.49%
C/C=C/c1ccccc1[C@H]1[C@@H](C#N)N(c2nc(CC)cs2)[C@@H]1CO -0.26%
CCCN1[C@@H]2c3ccc(-c4ccccc4OC)c(=O)n3C[C@H]1[C@H](CO)[C@H]2C(=O)NCc1ccccn1 0.442%
O=C(NCC[C@H]1CC[C@@H](NC(=O)C2CC2)[C@H](CO)O1)c1ccc(F)cc1 -0.983%
CCNC(=O)Nc1ccc2c(c1)C(=O)N(C)[C@H]1CC[C@@H](CC(=O)N[C@@H](C)c3ccccc3)O[C@H]1CO2 0.198%
C[C@@H]1CN([C@@H](C)CO)S(=O)(=O)c2ccc(-c3ccccc3F)cc2O[C@H]1CN(C)Cc1cncnc1 5.07%
CCCC(=O)Nc1ccc2c(c1)OC[C@H](C)N(C(=O)C1CCCC1)C[C@@H](C)[C@H](OC)CN(C)C2=O 0.661%
O=C(NCC[C@@H]1CC[C@H](NC(=O)Nc2cc(F)ccc2F)[C@@H](CO)O1)Nc1ccc(Cl)cc1 0.858%
CCC(=O)Nc1ccc2c(c1)C(=O)N(C)C[C@H](OC)[C@H](C)CN(CCC(F)(F)F)[C@H](C)CO2 -0.234%
COc1ccc2c3c(n(C)c2c1)[C@H](CO)N(C(=O)NC(C)C)CC31CN(CC2CCCCC2)C1 -0.934%
Cc1noc(C)c1NC(=O)N[C@@H]1C=C[C@@H](CC(=O)Nc2ccccc2)O[C@H]1CO 1.04%
CC(C)(C)[S@@](=O)N1Cc2cc(C(=O)N3CCOCC3)nc(-c3cccc(-c4ccc(C#N)cc4)c3)c2[C@H]1CCO 1.6%
CN1C(=O)c2cc(NC(=O)C3CCC3)ccc2OC[C@@H]2O[C@@H](CC(=O)NCc3ccccc3F)CC[C@@H]21 -1.68%
CO[C@@H]1CN(C)C(=O)c2cc(NC(=O)C3CCCC3)ccc2OC[C@H](C)N(C)C[C@@H]1C -0.0185%
COCC(=O)Nc1ccc2c(c1)[C@H]1C[C@@H](CC(=O)NCc3ccccc3F)O[C@H](CO)[C@H]1O2 1.67%
O=C(NC[C@@H]1N[C@@H](CO)[C@H]1c1ccc(-c2cccnc2)cc1)c1cccc(F)c1 -0.99%
COc1cccc(S(=O)(=O)N[C@@H]2C=C[C@H](CC(=O)NC3CCC3)O[C@@H]2CO)c1 -0.615%
O=C(NC1CCCC1)[C@H]1[C@H](CO)[C@H]2Cn3c(ccc(-c4ccccc4)c3=O)[C@H]2N1CCc1ccccc1 3.27%
COc1ccc2c3c(n(C)c2c1)[C@@H](CO)N(C(=O)CN1CCOCC1)CC31CN(C(=O)CC2CC2)C1 -1.48%
COc1ccccc1C#Cc1cnc2c(c1)C(=O)N([C@H](C)CO)C[C@H](C)[C@H](CN(C)S(=O)(=O)c1cn(C)cn1)O2 -1.15%
CC(=O)N1[C@H](CO)[C@@H](c2ccccc2)[C@@H]1CN(CC(C)C)C(=O)c1ccccn1 4.04%
O=C(CC1CC1)N1[C@@H]2CN(S(=O)(=O)c3ccccc3F)c3ccccc3[C@@H]2[C@@H]1CO 2%
C[C@@H]1CN([C@@H](C)CO)S(=O)(=O)c2ccc(C#Cc3ccc(F)cc3)cc2O[C@@H]1CN(C)CC1CC1 -2.29%
CN1CCN(C(=O)C[C@H]2CC[C@@H]3[C@H](COC[C@@H](O)CN3CC3CCCC3)O2)CC1 6.35%
C[C@@H]1CN([C@@H](C)CO)C(=O)c2cc(C#C[C@@H](C)O)cnc2O[C@H]1CN(C)CC1CCOCC1 4.17%
O=C(Nc1ccccc1F)N1CC(=O)N2[C@H](C1)[C@@H](c1ccc(C#CC3CC3)cc1)[C@@H]2CO 1.64%
CCCC#Cc1ccc([C@H]2[C@H](CO)N3C(=O)CN(C(=O)c4ccc(F)cc4)C[C@@H]23)cc1 0.883%
CC=Cc1ccc2n(c1=O)C[C@@H]1[C@@H](CO)[C@H](C(=O)N[C@H](C)c3ccccc3)N(C(=O)c3cnccn3)[C@H]21 (mixture of isomers) 0.423%
CO[C@@H](CN(C)S(=O)(=O)c1ccccc1)[C@H](C)CN(Cc1ccccc1Cl)[C@H](C)CO 1.1%
Cc1noc(C)c1S(=O)(=O)N(C)C[C@H]1OCCCC[C@H](C)Oc2ccc(NS(=O)(=O)c3ccccc3)cc2C(=O)N([C@H](C)CO)C[C@@H]1C -0.427%
